According to ChEMBL document CHEMBL1124475, “The thieno[3,2-c]pyridine and furo[3,2-c]pyridine rings: new pharmacophores with potential antipsychotic activity” (J Med Chem, 1989):
Active and inactive are the calls of the source. No cut-off for these calls is given here.

Columns and labels:
D(2) dopamine receptor [1] = molecular target: T1, D(2) dopamine receptor (Rattus norvegicus, UniProt P61169); test: Ability to bind at dopamine receptor D2 of rat corpus striatum by displacing [3H]spiperone
Rattus norvegicus [2] = test: Conditioned avoidance response (CAR) when administered perorally; format: functional; settings: po
[3] = molecular target: T2, 5-hydroxytryptamine receptor 1A (Rattus norvegicus, UniProt P19327); test: Ability to bind at 5-hydroxytryptamine 1A receptor of rat hippocampus by displacing [3H]8-OH-DPAT; format: tissue-based
T2 sequence (P19327 whole entry): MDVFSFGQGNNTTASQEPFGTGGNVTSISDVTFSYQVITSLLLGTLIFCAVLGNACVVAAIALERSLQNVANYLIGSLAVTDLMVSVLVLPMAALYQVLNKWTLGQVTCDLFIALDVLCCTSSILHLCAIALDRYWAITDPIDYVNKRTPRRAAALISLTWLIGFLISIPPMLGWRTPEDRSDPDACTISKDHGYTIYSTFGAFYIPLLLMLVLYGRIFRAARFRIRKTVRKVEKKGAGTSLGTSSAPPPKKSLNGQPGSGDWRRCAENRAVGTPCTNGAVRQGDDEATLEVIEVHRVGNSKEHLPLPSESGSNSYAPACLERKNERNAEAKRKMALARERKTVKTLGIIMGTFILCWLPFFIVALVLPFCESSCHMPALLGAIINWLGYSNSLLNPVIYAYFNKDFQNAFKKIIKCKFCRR
Outline: (§1)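 Rat receptor radioligand displacement, five test-ligand concentrations used to calculate IC50, each assay in duplicate. Some compounds determined four times (in duplicate), with mean IC50 reported.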

[4] = molecular target: Serotonin 1 (5-HT1) receptor (Rattus norvegicus, UniProt P28564+P30940+P19327+P28565); test: Ability to bind at 5-hydroxytryptamine 1 receptor of rat hippocampus by displacing [3H]5-HT; format: tissue-based; outline: as §1
Rattus norvegicus [5] = test: Blockade of Sidman-avoidance activity in rats when administered perorally; format: functional
Outline: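 Rats trained in once-daily Sidman sessions until stable; non-learners after 3 days replaced. Twelve rats dosed 30 min before session. Each rat compared with mean of its previous three drug-free days by paired t test. Testing continued to minimally effective dose; maximum usually 100 mg/kg. MED is mean over 12 animals.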

Rattus norvegicus [6] = test: Blockade of apomorphine-induced stereotypy in rats when administered perorally; format: functional; settings: po
[7] = molecular target: T3, Adrenergic receptor alpha-1 (Rattus norvegicus, UniProt P15823+P23944+P43140); test: Ability to bind at Alpha-1 adrenergic receptor by displacing [3H]WB-4101; format: protein assay
T3 sequence (P15823 whole entry): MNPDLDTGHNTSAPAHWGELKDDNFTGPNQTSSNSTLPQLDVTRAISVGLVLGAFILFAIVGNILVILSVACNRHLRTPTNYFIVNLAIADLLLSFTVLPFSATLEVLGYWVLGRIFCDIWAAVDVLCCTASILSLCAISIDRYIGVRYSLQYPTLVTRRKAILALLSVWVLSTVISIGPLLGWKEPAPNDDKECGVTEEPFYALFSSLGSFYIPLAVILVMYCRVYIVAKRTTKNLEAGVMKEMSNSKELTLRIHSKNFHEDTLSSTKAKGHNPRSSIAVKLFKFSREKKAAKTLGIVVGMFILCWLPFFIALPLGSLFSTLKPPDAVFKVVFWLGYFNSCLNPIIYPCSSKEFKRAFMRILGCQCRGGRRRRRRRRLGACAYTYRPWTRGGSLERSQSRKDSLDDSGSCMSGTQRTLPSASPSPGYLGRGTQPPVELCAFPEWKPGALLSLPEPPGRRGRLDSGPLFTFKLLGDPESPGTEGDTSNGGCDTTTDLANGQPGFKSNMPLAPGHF
T3 sequence (P23944 whole entry): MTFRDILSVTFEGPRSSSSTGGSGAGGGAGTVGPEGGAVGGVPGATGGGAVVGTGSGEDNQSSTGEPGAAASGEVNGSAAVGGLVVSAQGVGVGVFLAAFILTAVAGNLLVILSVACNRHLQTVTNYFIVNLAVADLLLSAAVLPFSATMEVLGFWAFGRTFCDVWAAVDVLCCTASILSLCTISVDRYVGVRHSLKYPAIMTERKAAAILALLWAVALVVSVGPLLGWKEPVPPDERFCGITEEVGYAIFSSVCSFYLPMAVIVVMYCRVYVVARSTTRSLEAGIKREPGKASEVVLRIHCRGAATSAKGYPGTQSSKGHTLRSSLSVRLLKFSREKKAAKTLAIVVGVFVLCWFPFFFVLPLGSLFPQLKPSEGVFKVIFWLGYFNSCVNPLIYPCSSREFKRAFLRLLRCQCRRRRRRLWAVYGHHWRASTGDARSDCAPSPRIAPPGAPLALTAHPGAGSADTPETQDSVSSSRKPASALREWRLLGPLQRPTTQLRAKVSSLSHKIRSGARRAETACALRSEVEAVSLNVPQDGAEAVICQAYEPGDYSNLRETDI
T3 sequence (P43140 whole entry): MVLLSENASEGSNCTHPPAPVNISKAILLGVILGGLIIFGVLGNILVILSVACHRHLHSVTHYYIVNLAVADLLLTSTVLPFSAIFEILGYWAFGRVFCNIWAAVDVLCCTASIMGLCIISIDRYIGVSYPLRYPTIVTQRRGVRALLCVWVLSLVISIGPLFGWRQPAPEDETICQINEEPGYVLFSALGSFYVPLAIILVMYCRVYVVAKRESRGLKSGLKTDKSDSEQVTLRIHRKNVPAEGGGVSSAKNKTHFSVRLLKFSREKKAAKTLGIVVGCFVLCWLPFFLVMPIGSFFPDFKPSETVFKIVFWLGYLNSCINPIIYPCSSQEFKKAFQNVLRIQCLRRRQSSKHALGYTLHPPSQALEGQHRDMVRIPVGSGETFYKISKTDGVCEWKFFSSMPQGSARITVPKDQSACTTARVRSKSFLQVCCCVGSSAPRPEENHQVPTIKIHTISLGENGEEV

[8] = molecular target: T4, Serotonin 2 (5-HT2) receptor (Rattus norvegicus, UniProt P30994+P08909+P14842); test: Ability to bind at 5-hydroxytryptamine 2 receptor of rat cortex by displacing [3H]spiperone
D(2) dopamine receptor [9] = molecular target: T1, D(2) dopamine receptor; test: Ability to bind at Dopamine receptor D2 of rat corpus striatum by displacing [3H]spiperone; outline: as §1
[10] = molecular target: T3, Adrenergic receptor alpha-1; test: Ability to bind at alpha-1 adrenergic receptor by displacing [3H]WB-4101; format: protein assay; outline: as §1
[11] = molecular target: T4, Serotonin 2 (5-HT2) receptor; test: Ability to bind at serotonin 5-hydroxytryptamine 2 receptors of rat cortex by displacing [3H]spiperone
[12] = molecular target: T2, 5-hydroxytryptamine receptor 1A; test: Ability to bind at serotonin 5-hydroxytryptamine 1A receptors of rat hippocampus by displacing [3H]8-OH-DPAT; format: tissue-based; outline: as §1
Rattus norvegicus [13] = test: Induction of catalepsy in rats when administered perorally and maximum dose examined was 4 times the ED50 value established in CAR; Inactive; format: functional, organism-based
Mus musculus = test: Blockade of apomorphine-induced climbing in mice when administered perorally; IA Inactive; format: functional, organism-based
Outline: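 Male mice habituated 30 min in individual cages, then dosed orally (distilled H2O or 0.5% Methocel suspension, 10 mL/kg) or vehicle. Apomorphine 1.5 mg/kg sc given 30 min later. Climbing scored at 10, 20, 30 min post-apomorphine. At least five animals per dose, maximum 100 mg/kg.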

T1 sequence (P61169 whole entry): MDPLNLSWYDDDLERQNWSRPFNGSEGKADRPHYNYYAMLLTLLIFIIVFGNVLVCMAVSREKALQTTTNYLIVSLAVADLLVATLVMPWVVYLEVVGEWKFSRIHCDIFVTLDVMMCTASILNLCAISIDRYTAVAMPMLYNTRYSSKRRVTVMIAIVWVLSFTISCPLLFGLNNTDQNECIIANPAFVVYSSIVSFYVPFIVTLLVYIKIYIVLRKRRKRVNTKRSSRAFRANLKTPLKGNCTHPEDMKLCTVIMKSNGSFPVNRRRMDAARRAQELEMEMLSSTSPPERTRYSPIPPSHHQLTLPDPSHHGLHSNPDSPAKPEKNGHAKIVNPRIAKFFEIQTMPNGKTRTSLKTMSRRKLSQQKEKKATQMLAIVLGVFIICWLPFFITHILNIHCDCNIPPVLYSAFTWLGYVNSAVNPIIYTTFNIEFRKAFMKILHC

SMILES | IC50 (D(2) dopamine receptor [1]) | ED50 (Rattus norvegicus [2]) | IC50 [4] | IC50 (D(2) dopamine receptor [9]) | IC50 [11] | IC50 [12] | further results
Cl.Cn1ccc2c(N3CCN(CCCCN4C(=O)SC5(CCCC5)C4=O)CC3)nccc21 | 517 nM | 59.5 mg/kg | – | – | – | – | IC50 [3]: 246 nM
Cl.O=C1SC2(CCCC2)C(=O)N1CCCCN1CCN(c2nccc3sccc23)CC1 | 88.3 nM | 11.6 mg/kg | 8.1 nM | – | – | – | MED50 (Rattus norvegicus [5]): 5 mg/kg; ED50 (Rattus norvegicus [6]): 35.2 mg/kg; IC50 [7]: 30.5 nM; IC50 [8]: 3.9 nM
Cl.O=C1c2ccccc2S(=O)(=O)N1CCCCN1CCN(c2nccc3sccc23)CC1 | – | > 62.5 mg/kg | 2.3 nM | 320 nM | 5.7 nM | 0.68 nM | IC50 [10]: 1.2 nM
CC1(C)CC(=O)N(CCCCN2CCN(c3nccc4occc34)CC2)C(=O)C1.Cl | 626 nM | 4.2 mg/kg | – | – | – | – | IC50 [7]: 47 nM; IC50 [3]: 8.64 nM
Cl.O=C1c2ccccc2C(=O)N1CCCCN1CCN(c2nccc3sccc23)CC1 | – | 38.9 mg/kg | 5.3 nM | 306 nM | 2.8 nM | 2.7 nM | IC50 [10]: 0.69 nM
CC1CC(=O)N(CCCCN2CCN(c3nccc4sccc34)CC2)C(=O)C1.Cl | – | 2.9 mg/kg | 8.8 nM | 663 nM | 4.2 nM | 1.3 nM | ED50 (Rattus norvegicus [13]): inactive; MED50 (Mus musculus): inactive; ED50 (Rattus norvegicus [6]): 39.5 mg/kg
Cl.O=C1CSCC(=O)N1CCCCN1CCN(c2nccc3occc23)CC1 | – | 35.8 mg/kg | – | > 1000 nM | – | – | –
Cc1cc2c(N3CCN(CCCCN4C(=O)SC5(CCCC5)C4=O)CC3)nccc2o1.Cl | 751 nM | 28.4 mg/kg | – | – | – | – | IC50 [7]: 27.5 nM; IC50 [3]: 2.2 nM
Cl.O=C1SC2(CCCC2)C(=O)N1CCCCN1CCN(c2nccc3occc23)CC1 | 331 nM | 9.2 mg/kg | – | – | – | – | IC50 [7]: 23.5 nM
O=C1CSCC(=O)N1CCCCN1CCN(c2nccc3sccc23)CC1 | – | 31.9 mg/kg | – | 608 nM | 6.7 nM | 1.15 nM | IC50 [10]: 1.1 nM
Cl.O=C1SC2(CCCC2)C(=O)N1CCCCN1CCN(c2nccc3sc(Br)cc23)CC1 | 440 nM | > 100 mg/kg | 25.3 nM | – | – | – | IC50 [8]: 116 nM
Cl.Cn1ccc2c(N3CCN(CCCCN4C(=O)CC(C)(C)CC4=O)CC3)nccc21 | – | 67.2 mg/kg | – | > 1000 nM | – | – | –
Cl.O=C1CCCC(=O)N1CCCCN1CCN(c2nccc3sccc23)CC1 | – | 5.4 mg/kg | – | – | 19.1 nM | 2.5 nM | ED50 (Rattus norvegicus [13]): inactive; MED (Rattus norvegicus [5]; po): 20 mg/kg; MED50 (Mus musculus): inactive; ED50 (Rattus norvegicus [6]): 55.6 mg/kg
Cc1cc2c(N3CCN(CCCCN4C(=O)CC(C)(C)CC4=O)CC3)nccc2o1.Cl | – | 13.8 mg/kg | – | 708 nM | – | 4.9 nM | –
Cc1cc2c(N3CCN(CCCCN4C(=O)SC5(CCCC5)C4=O)CC3)nccc2s1.Cl | 279 nM | 35.4 mg/kg | 3.6 nM | – | – | – | IC50 [8]: 43.4 nM
Cl.Cn1ccc2c(N3CCN(CCCCN4C(=O)COCC4=O)CC3)nccc21 | – | > 100 mg/kg | – | > 1000 nM | – | – | –
Cc1cc2c(N3CCN(CCCC(O)c4ccc(F)cc4)CC3)nccc2o1.Cl (configuration not stated) | – | 23.2 mg/kg | – | – | – | 6.2 nM | –
Cl.OC(CCCN1CCN(c2nccc3occc23)CC1)c1ccc(F)cc1 (configuration not stated) | – | 3.1 mg/kg | – | 339 nM | 55.2 nM | 12.4 nM | IC50 [10]: 23.8 nM
CC1(C)CC(=O)N(CCCCN2CCN(c3nccc4sc(Br)cc34)CC2)C(=O)C1.Cl | – | 65.3 mg/kg | 3.7 nM | 228 nM | 70.9 nM | – | IC50 [10]: 27.2 nM
